In ChEMBL document CHEMBL1132616, “6-Substituted benzopyrans as potassium channel activators: synthesis, vasodilator properties, and multivariate analysis” (1999):

Species on record: Rattus norvegicus
Experiment: Relaxant potency in rat aorta.
Assay type: functional
Method in brief: (§1)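 Aortic rings (5 mm wide) were denuded of endothelium, confirmed by the absence of a dilator response to 1 mmol/L acetylcholine. Tracheal strips were cut through the ring opposite the muscle layer. Tissues were mounted in 7-mL baths for isometric force recording. Once contraction was stable, cumulative concentration–effect curves were run. Compounds came from 10^-2 M DMSO stocks diluted in water, with final bath DMSO at most 2%.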

Compound	Log 1/C
CC1(C)C=C(n2ccccc2=O)c2cc(C(F)(F)F)ccc2O1	7.61
CC1(C)C=C(n2ccccc2=O)c2cc(Br)ccc2O1	7.84
CC1(C)C=C(n2ccccc2=O)c2cc(-c3ccncc3)ccc2O1	6.68
CC1(C)C=C(n2ccccc2=O)c2cc(C(=N)NO)ccc2O1	5.99
CC1(C)C=C(n2ccccc2=O)c2cc(C(=O)c3ccccc3C(F)(F)F)ccc2O1	6.76
CC1(C)C=C(n2ccccc2=O)c2cc(C(=O)c3ccccc3F)ccc2O1	7.08
CCC(=O)c1ccc2c(c1)C(n1ccccc1=O)=CC(C)(C)O2	6.63
CC1(C)C=C(n2ccccc2=O)c2cc(OCC(=O)c3ccc(F)cc3)ccc2O1	4.63
CC1(C)C=C(n2ccccc2=O)c2cc(OCC(=O)c3ccccc3)ccc2O1	5.05
Cc1ccccc1C(=O)c1ccc2c(c1)C(n1ccccc1=O)=CC(C)(C)O2	6.83
CC1(C)C=C(n2ccccc2=O)c2cc(OC(=O)Nc3ccccc3F)ccc2O1	5.38
CC1(C)C=C(n2ccccc2=O)c2cc(C(=O)c3c(F)cccc3F)ccc2O1	6.97
CC1(C)C=C(n2ccccc2=O)c2cc(O)ccc2O1	5.44
COc1ccc(C(=O)c2ccc3c(c2)C(n2ccccc2=O)=CC(C)(C)O3)cc1	6.15
COc1ccc2c(c1)C(n1ccccc1=O)=CC(C)(C)O2	6.55
CC1(C)C=C(n2ccccc2=O)c2cc(OC(=O)Nc3ccccc3C(F)(F)F)ccc2O1	5.58
CC1(C)C=C(n2ccccc2=O)c2cc(C(=O)c3ccc(O)cc3)ccc2O1	6.65

Compound	Log 1/C
CC1(C)C=C(n2ccccc2=O)c2cc(OC(=O)Nc3ccccc3)ccc2O1	5.3
CC1(C)C=C(n2ccccc2=O)c2cc(C(=O)c3cccs3)ccc2O1	6.4
CC1(C)C=C(n2ccccc2=O)c2cc(C(=O)c3ccccc3)ccc2O1	6.61
CC1(C)C=C(n2ccccc2=O)c2cc(C(=O)c3ccco3)ccc2O1	6.49
CC1(C)C=C(n2ccccc2=O)c2cc(C(=O)c3ccccc3[N+](=O)[O-])ccc2O1	6.17
CC1(C)C=C(n2ccccc2=O)c2cc(C(=N)S)ccc2O1	6.21
CC(=O)c1ccc2c(c1)C(n1ccccc1=O)=CC(C)(C)O2	7.37
Cc1ccc(C)n1-c1ccc2c(c1)C(n1ccccc1=O)=CC(C)(C)O2	7.27
CC1(C)C=C(n2ccccc2=O)c2cc(C(=O)c3ccc([N+](=O)[O-])cc3)ccc2O1	6.2
CC1(C)C=C(n2ccccc2=O)c2ccccc2O1	5.43
CC(=O)Oc1ccc2c(c1)C(n1ccccc1=O)=CC(C)(C)O2	5.6
CC1(C)C=C(n2ccccc2=O)c2cc(OS(=O)(=O)F)ccc2O1	7.95
CC1(C)C=C(n2ccccc2=O)c2cc(C=O)ccc2O1	6.91
CC1(C)C=C(n2ccccc2=O)c2cc(OC(=O)Nc3ccc(F)cc3)ccc2O1	5.3
CC1(C)C=C(n2ccccc2=O)c2cc(C=C(C#N)C#N)ccc2O1	6.95
CC1(C)C=C(n2ccccc2=O)c2cc(OC(=O)Nc3ccc(C(F)(F)F)cc3)ccc2O1	5.1
CC1(C)C=C(n2ccccc2=O)c2cc(C#N)ccc2O1 [BIMAKALIM]	7.67

Species on record: Rattus norvegicus
Experiment: Relaxant potency in rat trachea.
Assay type: functional
Method in brief: as §1

Compound	Log 1/C
CC1(C)C=C(n2ccccc2=O)c2cc(C(F)(F)F)ccc2O1	7.37
CC1(C)C=C(n2ccccc2=O)c2cc(Br)ccc2O1	7.53
CC1(C)C=C(n2ccccc2=O)c2cc(-c3ccncc3)ccc2O1	6.32
CC1(C)C=C(n2ccccc2=O)c2cc(C(=N)NO)ccc2O1	5.51
CC1(C)C=C(n2ccccc2=O)c2cc(C(=O)c3ccccc3C(F)(F)F)ccc2O1	5.78
CC1(C)C=C(n2ccccc2=O)c2cc(C(=O)c3ccccc3F)ccc2O1	6.34
CCC(=O)c1ccc2c(c1)C(n1ccccc1=O)=CC(C)(C)O2	5.85
CC1(C)C=C(n2ccccc2=O)c2cc(OCC(=O)c3ccc(F)cc3)ccc2O1	4.77
CC1(C)C=C(n2ccccc2=O)c2cc(OCC(=O)c3ccccc3)ccc2O1	4.69
Cc1ccccc1C(=O)c1ccc2c(c1)C(n1ccccc1=O)=CC(C)(C)O2	6.25
CC1(C)C=C(n2ccccc2=O)c2cc(OC(=O)Nc3ccccc3F)ccc2O1	4.22
CC1(C)C=C(n2ccccc2=O)c2cc(C(=O)c3c(F)cccc3F)ccc2O1	5.99
CC1(C)C=C(n2ccccc2=O)c2cc(O)ccc2O1	5.31
COc1ccc(C(=O)c2ccc3c(c2)C(n2ccccc2=O)=CC(C)(C)O3)cc1	5.72
COc1ccc2c(c1)C(n1ccccc1=O)=CC(C)(C)O2	5.99
CC1(C)C=C(n2ccccc2=O)c2cc(OC(=O)Nc3ccccc3C(F)(F)F)ccc2O1	5.19
CC1(C)C=C(n2ccccc2=O)c2cc(C(=O)c3ccc(O)cc3)ccc2O1	5.87

Compound	Log 1/C
CC1(C)C=C(n2ccccc2=O)c2cc(OC(=O)Nc3ccccc3)ccc2O1	4.89
CC1(C)C=C(n2ccccc2=O)c2cc(C(=O)c3cccs3)ccc2O1	5.84
CC1(C)C=C(n2ccccc2=O)c2cc(C(=O)c3ccccc3)ccc2O1	6.21
CC1(C)C=C(n2ccccc2=O)c2cc(C(=O)c3ccco3)ccc2O1	5.92
CC1(C)C=C(n2ccccc2=O)c2cc(C(=O)c3ccccc3[N+](=O)[O-])ccc2O1	5.64
CC1(C)C=C(n2ccccc2=O)c2cc(C(=N)S)ccc2O1	5.96
CC(=O)c1ccc2c(c1)C(n1ccccc1=O)=CC(C)(C)O2	6.65
Cc1ccc(C)n1-c1ccc2c(c1)C(n1ccccc1=O)=CC(C)(C)O2	6.78
CC1(C)C=C(n2ccccc2=O)c2cc(C(=O)c3ccc([N+](=O)[O-])cc3)ccc2O1	6.09
CC1(C)C=C(n2ccccc2=O)c2ccccc2O1	5.05
CC(=O)Oc1ccc2c(c1)C(n1ccccc1=O)=CC(C)(C)O2	4.97
CC1(C)C=C(n2ccccc2=O)c2cc(OS(=O)(=O)F)ccc2O1	7.22
CC1(C)C=C(n2ccccc2=O)c2cc(C=O)ccc2O1	6.14
CC1(C)C=C(n2ccccc2=O)c2cc(OC(=O)Nc3ccc(F)cc3)ccc2O1	4.37
CC1(C)C=C(n2ccccc2=O)c2cc(C=C(C#N)C#N)ccc2O1	6.3
CC1(C)C=C(n2ccccc2=O)c2cc(OC(=O)Nc3ccc(C(F)(F)F)cc3)ccc2O1	4.54
CC1(C)C=C(n2ccccc2=O)c2cc(C#N)ccc2O1 [BIMAKALIM]	7.1
